Assay outcomes deposited in PubChem by several laboratories.
Rows were chosen to be rich in hits. Some 4% of all compounds tested hit in one or more screens of this group.
INS promoter inh: inhibitors of insulin promoter-driven GFP, primary screen, imaging, TRM-6 cells (human fetal islet line), eGFP reporter, cell count. reporter expression induced with tamoxifen. inhibition, % at 2 µM. actives 0.9% (n = 130,000). AID 1273, 2008;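 active means inhibition above the mean plus 3 SD, with well images judged a real hit on visual review, cut at about 60% in these data, passing the limit was not always enough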
Yeast lifespan up: compounds extending yeast replicative lifespan, primary screen, S. cerevisiae, OD615; S. cerevisiae growth with nicotinamide; deaD strain in restrictive glucose medium; inhibition of the nicotinamide effect, % at 10 µM; AID 775, 2007; actives 0.68% (n = 130,000);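 active means inhibition above a set limit, placed 3 SD over the median of all compounds, cut at about 26% in these data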;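 further: 0% = nicotinamide-treated wells and 100% = cells grown without nicotinamide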
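assay system = DeaD-strain S. cerevisiae | measured by = absorbance at 615 nm | probe or stimulus = nicotinamide 1.5 mM | buffer or medium = CSMM-D glucose medium, restrictive | times = 48 h at 30 °C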
Mdm2 ligase inh: MDM2-luciferase reporter signal enhancers, primary screen, MDM2 E3 ligase inhibitor project, cell-based, luminescence, 1536-well; signal enhancement, % at 5 µM; cell-based MDM2 ubiquitination luciferase reporter, 2 h; 0 = plate control, 100 = twice control, blank-subtracted; actives 0.11% (n = 210,000);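 active means signal enhancement of 30% or more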;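 further: luminescence tracks abundance of the self-degrading MDM2-luciferase fusion protein; higher signal means inhibition of MDM2 E3 ligase activity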
Target sequence (Q00987 whole entry, looked up, the tested form may be a part): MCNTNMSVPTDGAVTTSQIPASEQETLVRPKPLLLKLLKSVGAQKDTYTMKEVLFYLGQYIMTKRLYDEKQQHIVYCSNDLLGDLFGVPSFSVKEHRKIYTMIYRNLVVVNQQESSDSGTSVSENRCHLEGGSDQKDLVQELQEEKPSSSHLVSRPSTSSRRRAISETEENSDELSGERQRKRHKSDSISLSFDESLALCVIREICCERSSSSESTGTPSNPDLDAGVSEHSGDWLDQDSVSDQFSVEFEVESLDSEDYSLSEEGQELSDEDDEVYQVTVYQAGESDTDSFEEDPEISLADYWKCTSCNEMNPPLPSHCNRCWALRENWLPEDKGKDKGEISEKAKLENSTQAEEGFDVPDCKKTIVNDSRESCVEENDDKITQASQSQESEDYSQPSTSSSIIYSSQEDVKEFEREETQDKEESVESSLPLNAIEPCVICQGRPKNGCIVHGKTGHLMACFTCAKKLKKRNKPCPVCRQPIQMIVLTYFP
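Test system: mammalian cells stably expressing self-ubiquitinating, self-degrading MDM2 E3–luciferase fusion; Amount: 2000 cells in each well; Medium: DMEM; Schedule: 4 h settle plus 2 h compound, 37 °C; Technique: SteadyLite luciferase luminescence after 15 min room-temperature reagent incubation; Benchmarks: plate control and blank wells.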
RAM network inh: inhibitors of the yeast RAM network, primary screen, dse1pr::URA3 reporter, 5-FOA selection; S. cerevisiae dse1pr::URA3 reporter, 5-FOA growth OD615, 2 d; analog-sensitive cbk1-as2 kinase mutant strain; actives 1.8% (n = 190,000); inhibition, % at 50 µM; AID 868, 2007;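 active means inhibition above a set limit, 3 SD over mean compound inhibition, cut at about 8.4% in these data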;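 further: 0% = DMSO-only wells with no growth and 100% = 10 µM 1-NA-PP1 full growth; inhibition rescues growth on 5-FOA so higher OD means more RAM inhibition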
BB579 growth dn: growth inhibitors of yeast BB579 in restrictive medium, primary screen, yeast lifespan-shortening project, S. cerevisiae | inhibition, % at 10 µM | actives 0.51% (n = 140,000) | OD615, 48 h;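 active means inhibition above a set limit, 3 SD over the mean compound inhibition, cut at about 44% in these data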
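Test system: DeaD yeast strain BB579 / Buffer or medium: restrictive glucose-based CSMM-D medium / Doses: single 10 µM dose / Schedule: 4 h cell preincubation, 48 h compound exposure, 30 °C humidified / Technique: culture absorbance at 615 nm / Controls: amphotericin B positive control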
Measles CPE: compounds protecting cells from measles virus cytopathic effect, primary screen, measles RdRp inhibitor project, single point, MLSMR library, absorbance; Measles virus-infected cells, CPE protection; protection (pct of control), % at 4 µM; actives 1.5% (n = 140,000); in the data active means protection mostly above about 24%, no sharp cut-off; inactive means mostly below about 26%
Numbers without * were called inactive; . = no result shown.

SMILES | INS promoter inh | Yeast lifespan up | Mdm2 ligase inh | RAM network inh | BB579 growth dn | Measles CPE
COc1cc(Cl)ccc1NC(=O)COc1ccccc1C(=O)N1CCN(c2ccc(O)cc2)CC1 | 79* | -21 | -27 | 5 | -39 | 9
Oc1ccc2ccccc2c1C=NCc1ccccc1 | . | . | -3 | . | . | .
COc1ccc(-c2nc(SC)n(S(=O)(=O)c3ccccc3)n2)cc1 | 90* | . | 5 | 2 | -22 | 5
CCOC(=O)C1Cc2cc3c(cc2C1=O)CC(C(=O)OCC)C3=O (stereo not drawn) | . | 51* | 1 | -1 | -10 | 6
COc1ccc(C(=O)C(CN2CCOCC2)c2ccccc2)cc1F (stereo not drawn) | 71* | 79* | -17 | 2 | -42 | 22
Cc1cc(C(=O)COC(=O)c2ccc(Br)o2)c(C)n1Cc1ccco1 | . | . | -90 | 10* | . | .
Cc1cc(C(=O)N/N=C/c2ccc(O)c([N+](=O)[O-])c2)n[nH]1 | . | -2 | -9 | 0 | -16 | 8
COc1cccc(C(=O)Nc2ccc(F)cc2F)c1 | -42 | . | -9 | 0 | -37 | 45*
Cc1nn(-c2ccccc2)c(C)c1/C=N/Nc1nc2ccccc2[nH]1 | 84* | -2 | -34 | 0 | 1 | 23
CCSc1nc(N)nc(-c2cccs2)c1C#N | . | -18 | -12 | -2 | 84* | 26
CCCSc1ccc(-c2nn(-c3ccccc3)cc2/C=C(/C#N)C(=O)N2CCOCC2)cc1 | . | 10 | 10 | 8.8* | -43 | 14
Cc1ccc(NC(=O)c2ccc(CSc3ccccn3)cc2)c(O)c1 | . | . | -11 | . | . | .
CCc1nc(SCC(=O)c2ccc3c(c2)OCCO3)c2ccccc2n1 | 41 | 147* | 3 | 2 | -69 | 9
COc1ccc(S(=O)(=O)N2CCc3ccccc32)cc1C(=O)NCCc1ccccn1 | 43 | . | -4 | 0 | . | .
COCCN(Cc1cc2cc(C)ccc2nc1Cl)C(=O)Nc1ccccc1OC | -133 | . | -6 | 5 | . | .
Cc1nc2ccc(C(=O)N3CCN(c4ccccn4)CC3)cc2s1 | 0 | -9 | -4 | -1 | 30 | 7
O=C(COC(=O)c1ccccc1NS(=O)(=O)c1ccc(Cl)cc1)NCc1ccccc1 | 7 | 8 | -19 | 11* | -47 | 14
C=C1CCN(C(C(=O)OC)C(C)C)S(=O)(=O)c2ccccc21 (stereo not drawn) | . | . | 33* | . | . | .
O=C(NC12CC3CC(CC(C3)C1)C2)N1CCN(C(=O)c2ccco2)CC1 | . | . | 1 | 2 | . | .
O=C(Cc1cscn1)c1ccc(O)cc1O | . | -6 | -11 | -1 | 10 | 36*
CCOC(=O)N1CCN(C(=O)CCSCCc2ccncc2)CC1 | 79* | -4 | -19 | 0 | -9 | 7
Clc1ccc(OCc2noc(-c3ccsc3)n2)c(Cl)c1 | . | . | -14 | . | . | .
CC(=O)c1ccc(N2CCN(C(=O)CCCn3c(=O)[nH]c4ccccc4c3=O)CC2)cc1 | 13 | . | -17 | 4 | . | .
COCCNC(=O)c1cc2cc(Cl)cc(Cl)c2oc1=O | . | . | -2 | 4 | . | .
FC(F)(F)c1cc(-c2ccc3c(c2)OCO3)nc(NCc2ccco2)n1 | -20 | -17 | -2 | 5 | -32 | 66*
CNc1nc(CC(C)=O)ns1 | . | -6 | -8 | 0 | -76 | 1
CCCCCCOc1ccc(-c2ccc(C#N)cn2)cc1 | -8 | -15 | -1 | 10* | -76 | 9
COc1cc(-c2nc3cccc(C)n3c2NCC2CCCO2)ccc1O (stereo not drawn) | -50 | . | -9 | 1 | . | .
CCOC(=O)c1c(N2C(=O)Nc3ccccc3N2O)sc2c1CCCC2 | 19 | 30* | -6 | 2 | -31 | 20
COC(=O)c1c(N2C(=O)Nc3ccccc3N2O)sc(C)c1C | 14 | . | -19 | -1 | . | .
